Values belong to the compound of their own block, whether it stands above or below them. Activity calls are given as the source filed them. No cut-off for these calls is given here.
Columns and labels:
Hepatitis B virus [1] = experiment: Antiviral activity against HBV infected in human HepG2.2.15 cells assessed as […] at 100 uM incubated for 4 days prior to compound washout followed by compound addition and measured after 4 days by fluorogenic probe based RT-qPCR analysis relative to control; type: functional; conditions: for inhibition: time 8.0 day; for inhibition at 100 µM: HepG2.2.15, 192 h, time 8 day
HepG2 2.2.15 [2] = experiment: Cytotoxicity against human HepG2.2.15 cells assessed as reduction in cell viability at 100 uM incubated for 4 days prior to compound washout followed by compound addition and measured after 4 days by CCK8 assay relative to control; type: cell-based; conditions: hepg2 2.2.15, 192 h, time 8 day
Outline: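 Three wells of 4000 HepG2.2.15 cells per well received a single 100 µM concentration for 8 days, with medium replaced on day 4. CCK-8 (10%) was added 0.5 h before the end, and OD was read at 450 and 630 nm. Percent cell death was calculated against untreated cells.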

Hepatitis B virus [3] = experiment: Antiviral activity against HBV infected in human HepG2.2.15 cells assessed as reduction in intracellular viral DNA level at 20 uM incubated for 4 days prior to compound washout followed by compound addition and measured after 4 days by fluorogenic probe based RT-qPCR analysis relative to control; type: functional; conditions: for inhibition: time 8.0 day
HepG2 2.2.15 [4] = experiment: Cytotoxicity against human HepG2.2.15 cells assessed as reduction in cell viability at 20 uM incubated for 4 days prior to compound washout followed by compound addition and measured after 4 days by CCK8 assay relative to control; type: cell-based; conditions: hepg2 2.2.15, 192 h, time 8 day
Hepatitis B virus [5] = experiment: Antiviral activity against HBV infected in human HepG2.2.15 cells assessed as reduction in intracellular viral DNA level at 50 uM incubated for 4 days prior to compound washout followed by compound addition and measured after 4 days by fluorogenic probe based RT-qPCR analysis relative to control; type: functional; conditions: for inhibition: time 8.0 day
HepG2 2.2.15 [6] = experiment: Cytotoxicity against human HepG2.2.15 cells assessed as reduction in cell viability at 50 uM incubated for 4 days prior to compound washout followed by compound addition and measured after 4 days by CCK8 assay relative to control; type: cell-based; conditions: hepg2 2.2.15, 192 h, time 8 day
[7] = Cytotoxicity against human HepG2.2.15 cells assessed as reduction in cell viability incubated for 4 days prior to compound washout followed by compound addition and measured after 4 days by CCK8 assay; type: cell-based, HepG2 2.2.15; conditions: time 8 day
Outline: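 Cytotoxicity in HepG2.2.15 cells was measured with five doses (100, 20, 4, 0.8, 0.16 µM) over 8 days, with medium changed on day 4. CCK-8 (10%) was added 0.5 h before the end, OD was read at 450/630 nm, and CC50 is the concentration killing 50% of cells against untreated controls.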

Hepatitis B virus [8] = experiment: Antiviral activity against HBV infected in human HepG2.2.15 cells assessed as […] incubated for 4 days prior to compound washout followed by compound addition and measured after 4 days by fluorogenic probe based RT-qPCR analysis; type: functional, organism-based
[9] = Selectivity index, ratio of CC50 for human HepG2.2.15 cells to IC50 for antiviral activity against HBV infected in human HepG2.2.15 cells assessed as reduction in intracellular viral DNA level; type: toxicity, cell-based; conditions: read-out: Ratio CC50/IC50
Hepatitis B virus [10] = experiment: Antiviral activity against HBV infected in human HepG2.2.15 cells assessed as reduction in HBsAg secretion incubated for 4 days prior to compound washout followed by compound addition and measured after 4 days by ELISA; type: functional, organism-based
Outline: (§1)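 Five doses (100, 20, 4, 0.8, 0.16 µM) were added in triplicate to HepG2.2.15 cultures for 8 days, with fresh medium on day 4 and untreated controls. Day-8 supernatants were assayed for HBsAg and HBeAg by ELISA kit with absorbance read-out. IC50 is the concentration giving 50% inhibition of antigen secretion.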

Hepatitis B virus [11] = experiment: Antiviral activity against HBV infected in human HepG2.2.15 cells assessed as reduction in HBeAg secretion incubated for 4 days prior to compound washout followed by compound addition and measured after 4 days by ELISA; type: functional, organism-based; outline: as §1
[12] = Selectivity index, ratio of CC50 for human HepG2.2.15 cells to IC50 for antiviral activity against HBV infected in human HepG2.2.15 cells assessed as reduction in HBsAg secretion; type: toxicity, cell-based; conditions: read-out: Ratio CC50/IC50
[13] = Selectivity index, ratio of CC50 for human HepG2.2.15 cells to IC50 for antiviral activity against HBV infected in human HepG2.2.15 cells assessed as reduction in HBeAg secretion; type: toxicity, cell-based; conditions: read-out: Ratio CC50/IC50
Hepatitis B virus [14] = experiment: Binding affinity to recombinant HBV capsid protein assessed as response value at 22.2 uM by surface plasmon resonance analysis (reference value: 11.31)
Outline: (§2)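 Recombinant HBV capsid protein purified and amine-coupled to a CM5 sensor chip. Six doses of test compound run with running buffer containing 5% DMSO, plus eight solvent-calibration solutions and 50% DMSO solution. Samples centrifuged 15 min before loading. PBS and NaAc-HAc buffers used. Binding read as SPR response.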

Hepatitis B virus [15] = experiment: Binding affinity to recombinant HBV capsid protein assessed as response value at 14.8 uM by surface plasmon resonance analysis (reference value: 11.31); outline: as §2
Hepatitis B virus [16] = experiment: Binding affinity to recombinant HBV capsid protein assessed as response value at 9.9 uM by surface plasmon resonance analysis (reference value: 11.31); outline: as §2
Hepatitis B virus [17] = experiment: Binding affinity to recombinant HBV capsid protein assessed as response value at 6.6 uM by surface plasmon resonance analysis (reference value: 11.31); outline: as §2
[18] = (§3) Binding affinity to recombinant HBV capsid protein by surface plasmon resonance analysis; design: species or system Hepatitis B virus; outline: as §2
Hepatitis B virus [19] = experiment: as §3; outline: as §2

Structure (SMILES): CCOC(=O)c1cn(-c2cccc(F)c2)nc1NC
inhibition (Hepatitis B virus [1]): inactive
Activity (HepG2 2.2.15 [2]): 5.7%

Structure (SMILES): CCOC(=O)c1cn(-c2cccc(F)c2)nc1NCc1ccccc1
inhibition at 100 µM (Hepatitis B virus [1]): 14.6%
Activity (HepG2 2.2.15 [2]): Non-Toxic

Structure (SMILES): CCNc1nn(-c2cccc(F)c2)cc1C(=O)OCC
inhibition at 100 µM (Hepatitis B virus [1]): 39.9%
Activity (HepG2 2.2.15 [2]): 10.9%

Structure (SMILES): Cc1ccc(-c2nc(CC(C)C)c(C(=O)NCc3ccc(F)cc3)s2)s1
inhibition (Hepatitis B virus [3]): inactive
Activity (HepG2 2.2.15 [4]): Non-Toxic

Structure (SMILES): CC(C)Cc1nc(-c2ccccc2)ncc1C(=O)NCc1ccccc1
inhibition (Hepatitis B virus [5]): inactive
Activity (HepG2 2.2.15 [6]): Non-Toxic

IC50 (Hepatitis B virus [8]): 0.6 µM
IC50 (Hepatitis B virus [10]): > 100 µM
IC50 (Hepatitis B virus [11]): > 100 µM
Structure (SMILES): Nc1ccn([C@@H]2CS[C@H](CO)O2)c(=O)n1 [LAMIVUDINE]
inhibition at 100 µM (Hepatitis B virus [1]): 87.9%
Activity (HepG2 2.2.15 [2]): 12.7%
CC50 at 192 h [7]: > 100 µM
selectivity ratio [9]: > 167

Structure (SMILES): COC(=O)c1nc(-c2ccccc2OC)cnc1NC(=O)c1ccccc1
inhibition (Hepatitis B virus [5]): inactive
Activity (HepG2 2.2.15 [6]): 5.7%

Structure (SMILES): CCOC(=O)c1cnc(-c2ccccc2)nc1CC(C)C
inhibition at 50 µM (Hepatitis B virus [5]; HepG2.2.15, 192 h, time 8 day): 37.3%
Activity (HepG2 2.2.15 [6]): Non-Toxic

Structure (SMILES): CC(C)Cc1nc(NC(=O)c2cccs2)sc1C(=O)NCc1ccc(F)cc1
inhibition (Hepatitis B virus [3]): inactive
Activity (HepG2 2.2.15 [4]): 15.2%

Structure (SMILES): O=C(NCc1ccc(F)cc1Cl)c1cn(-c2nccs2)nc1NCc1ccccc1
inhibition at 100 µM (Hepatitis B virus [1]): 41.6%
Activity (HepG2 2.2.15 [2]): 29.2%

Structure (SMILES): CCOC(=O)c1cn(-c2nccs2)nc1NCc1ccccc1
inhibition (Hepatitis B virus [1]): inactive
Activity (HepG2 2.2.15 [2]): 30.4%

Structure (SMILES): CC(C)Cc1nc(-c2ccsc2)sc1C(=O)NCc1ccc(F)cc1
inhibition (Hepatitis B virus [3]): inactive
Activity (HepG2 2.2.15 [4]): 6.7%

Structure (SMILES): CC(C)Cc1sc(-c2nccs2)nc1C(=O)Nc1ccc(F)cc1
inhibition at 100 µM (Hepatitis B virus [1]): 89.8%
Activity (HepG2 2.2.15 [2]): Non-Toxic
CC50 at 192 h [7]: 80.8 µM
IC50 (Hepatitis B virus [8]): 2.2 µM
selectivity ratio [9]: 36.7
IC50 (Hepatitis B virus [10]): > 100 µM
selectivity ratio [12]: < 0.8
IC50 (Hepatitis B virus [11]): > 100 µM
selectivity ratio [13]: < 0.8
Activity (Hepatitis B virus [14]): 26.4 RU
Activity (Hepatitis B virus [15]): 20.6 RU
Activity (Hepatitis B virus [16]): 18.8 RU
Activity (Hepatitis B virus [17]): 15.4 RU
Kd [18]: 60 µM
Activity (Hepatitis B virus [19]): Dose-dependent effect

Structure (SMILES): CC(C)Cc1nc(NC(=O)c2ccc(F)cc2)sc1C(=O)NCc1ccc(F)cc1
inhibition at 20 µM (Hepatitis B virus [3]; HepG2.2.15, 192 h, time 8 day): 29.2%
Activity (HepG2 2.2.15 [4]): 20.7%
